Test system: not listed separately
Experiment: Antiinflammatory activity in mouse RAW264.7 cells assessed as inhibition of LPS-induced nitric oxide production at 100 uM after 24 hrs by Griess assay relative to control
Assay type: functional
Settings: RAW264.7, 24 h
Outline: (§1)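 RAW264.7 cells (5 × 10^5/mL) pre-treated with samples at 100, 50, 10 or 1 µM, then LPS (100 ng/mL) for 24 h. Nitrite in medium measured by mixing with equal volume Griess reagent (1% sulfanilamide in 5% H3PO4, 0.1% N-naphthyl-ethylenediamine), 10 min at 37 °C, absorbance 540 nm; quantified against NaNO2 standard curve; minocycline as positive control.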

| SMILES | inhibition at 100 µM [%] |
| --- | --- |
| COc1cc([C@@H](O)[C@@H](CO)Oc2ccc([C@@H](O)[C@H](O)CO)cc2OC)ccc1O | 4.4 |
| COc1cc([C@@H](CO)[C@H](OC)c2ccc(O[C@H](CO)[C@@H](O)c3ccc(O)c(OC)c3)c(OC)c2)ccc1O | 61.2 |

Test system: not listed separately
Experiment: Antioxidant activity assessed as ferric ion reducing activity by measuring Fe2+ levels using fe3+-TPTZ at 750 ug/ml after 30 mins by FRAP assay
Assay type: functional
Settings: not given
Outline: (§2)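 FRAP reagent: 300 mM acetate buffer pH 3.6, 10 mM TPTZ in 40 mM HCl, 20 mM FeCl3. Sample (3000, 1500, 750, 375 µg/mL solutions) mixed with reagent, 30 min at 37 °C, absorbance 593 nm. Values expressed as µM Fe2+ from FeSO4 calibration curve (5–450 µM).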

| SMILES | Activity [µmol/L] |
| --- | --- |
| COc1cc([C@@H](O)[C@@H](CO)Oc2ccc([C@@H](O)[C@H](O)CO)cc2OC)ccc1O | 18.5 |
| Cc1c(C)c2c(c(C)c1O)CCC(C)(C(=O)O)O2 (stereo not given) [TROLOX] | 96.9 |
| COc1cc([C@@H](CO)[C@H](OC)c2ccc(O[C@H](CO)[C@@H](O)c3ccc(O)c(OC)c3)c(OC)c2)ccc1O | 73 |

Test system: not listed separately
Experiment: Antioxidant activity assessed as DPPH radical scavenging activity incubated in dark for 30 mins
Assay type: functional
Settings: not given
Outline: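 Samples (0.4 mM stock, 5–40 µL series) and DPPH (2 mM stock, 20 µL) in ethanol, made to 200 µL with ethanol; incubated 30 min in dark at 37 °C; absorbance at 517 nm. Ethanol replaced sample as blank.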

| SMILES | IC50 [µM] |
| --- | --- |
| COc1cc([C@@H](O)[C@@H](CO)Oc2ccc([C@@H](O)[C@H](O)CO)cc2OC)ccc1O | 89 |
| Cc1c(C)c2c(c(C)c1O)CCC(C)(C(=O)O)O2 (stereo not given) [TROLOX] | 30.2 |
| COc1cc([C@@H](CO)[C@H](OC)c2ccc(O[C@H](CO)[C@@H](O)c3ccc(O)c(OC)c3)c(OC)c2)ccc1O | 67.2 |

Test system: not listed separately
Experiment: Antiinflammatory activity in mouse RAW264.7 cells assessed as inhibition of LPS-induced nitric oxide production after 24 hrs by Griess assay
Assay type: functional, cell-based
Settings: RAW264.7, 24 h
Outline: as §1

| SMILES | IC50 [µM] |
| --- | --- |
| COc1cc([C@@H](O)[C@@H](CO)Oc2ccc([C@@H](O)[C@H](O)CO)cc2OC)ccc1O | > 100 |
| COc1cc([C@@H](CO)[C@H](OC)c2ccc(O[C@H](CO)[C@@H](O)c3ccc(O)c(OC)c3)c(OC)c2)ccc1O | 62.9 |

Test system: not listed separately
Experiment: Antiinflammatory activity in mouse RAW264.7 cells assessed as inhibition of LPS-induced TNFalpha production at 100 uM after 24 hrs by ELISA relative to control
Assay type: functional
Settings: RAW264.7, 24 h
Outline: (§3)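 RAW264.7 cells plated at 5 × 10^5/mL, pre-treated with samples at 100, 50, 10 or 1 µM, then stimulated with LPS (100 ng/mL) for 24 h. TNF-α in the medium measured by ELISA kit per manufacturer's instructions and quantified from a standard curve; silybin as positive control.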

| SMILES | inhibition at 100 µM [%] |
| --- | --- |
| COc1cc([C@@H](O)[C@@H](CO)Oc2ccc([C@@H](O)[C@H](O)CO)cc2OC)ccc1O | 52.5 |
| COc1cc(C2Oc3cc([C@H]4Oc5cc(O)cc(O)c5C(=O)[C@@H]4O)ccc3OC2CO)ccc1O (stereo not given in full) [SILIBININ] | 53.8 |
| COc1cc([C@@H](CO)[C@H](OC)c2ccc(O[C@H](CO)[C@@H](O)c3ccc(O)c(OC)c3)c(OC)c2)ccc1O | 17.1 |

Species: Mus musculus
Experiment: Cytotoxicity against mouse RAW264.7 cells assessed as effect on cell viability at 100 uM preincubated for 1 hr followed by LPS stimulation measured after 24 hrs by MTT assay
Assay type: toxicity, cell-based
Settings: raw264.7, 24 h
Outline: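 RAW264.7 cells in DMEM with 10% FBS and penicillin/streptomycin at 37 °C, 5% CO2, seeded 5 × 10^5 cells/well; treated with samples (100 µM) 1 h, then LPS (100 ng/mL) 24 h. MTT (0.25 mg/mL) added for 4 h; formazan read at 540 nm; untreated cells as control.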

| SMILES | Activity |
| --- | --- |
| COc1cc([C@@H](O)[C@@H](CO)Oc2ccc([C@@H](O)[C@H](O)CO)cc2OC)ccc1O | Non-Toxic |
| COc1cc([C@@H](CO)[C@H](OC)c2ccc(O[C@H](CO)[C@@H](O)c3ccc(O)c(OC)c3)c(OC)c2)ccc1O | Non-Toxic |

Test system: not listed separately
Experiment: Antioxidant activity assessed as ferric ion reducing activity by measuring Fe2+ levels using fe3+-TPTZ at 375 ug/ml after 30 mins by FRAP assay
Assay type: functional
Settings: not given
Outline: as §2

| SMILES | Activity [µmol/L] |
| --- | --- |
| COc1cc([C@@H](O)[C@@H](CO)Oc2ccc([C@@H](O)[C@H](O)CO)cc2OC)ccc1O | 12 |
| Cc1c(C)c2c(c(C)c1O)CCC(C)(C(=O)O)O2 (stereo not given) [TROLOX] | 51.7 |
| COc1cc([C@@H](CO)[C@H](OC)c2ccc(O[C@H](CO)[C@@H](O)c3ccc(O)c(OC)c3)c(OC)c2)ccc1O | 45.8 |

Test system: not listed separately
Experiment: Antiinflammatory activity in mouse RAW264.7 cells assessed as inhibition of LPS-induced TNFalpha production at 10 uM after 24 hrs by ELISA relative to control
Assay type: functional
Settings: RAW264.7, 24 h
Outline: as §3

| SMILES | inhibition at 10 µM [%] |
| --- | --- |
| COc1cc([C@@H](O)[C@@H](CO)Oc2ccc([C@@H](O)[C@H](O)CO)cc2OC)ccc1O | 21.2 |
| COc1cc(C2Oc3cc([C@H]4Oc5cc(O)cc(O)c5C(=O)[C@@H]4O)ccc3OC2CO)ccc1O (stereo not given in full) [SILIBININ] | 27 |
| COc1cc([C@@H](CO)[C@H](OC)c2ccc(O[C@H](CO)[C@@H](O)c3ccc(O)c(OC)c3)c(OC)c2)ccc1O | 2.9 |

Test system: not listed separately
Experiment: Antiinflammatory activity in mouse RAW264.7 cells assessed as inhibition of LPS-induced nitric oxide production at 50 uM after 24 hrs by Griess assay relative to control
Assay type: functional
Settings: RAW264.7, 24 h
Outline: as §1

| SMILES | inhibition at 50 µM [%] |
| --- | --- |
| COc1cc([C@@H](O)[C@@H](CO)Oc2ccc([C@@H](O)[C@H](O)CO)cc2OC)ccc1O | 2.6 |
| COc1cc([C@@H](CO)[C@H](OC)c2ccc(O[C@H](CO)[C@@H](O)c3ccc(O)c(OC)c3)c(OC)c2)ccc1O | 42.1 |

Test system: not listed separately
Experiment: Antioxidant activity assessed as ferric ion reducing activity by measuring Fe2+ levels using fe3+-TPTZ at 3000 ug/ml after 30 mins by FRAP assay
Assay type: functional
Settings: not given
Outline: as §2

| SMILES | Activity [µmol/L] |
| --- | --- |
| COc1cc([C@@H](O)[C@@H](CO)Oc2ccc([C@@H](O)[C@H](O)CO)cc2OC)ccc1O | 66.3 |
| Cc1c(C)c2c(c(C)c1O)CCC(C)(C(=O)O)O2 (stereo not given) [TROLOX] | 172 |
| COc1cc([C@@H](CO)[C@H](OC)c2ccc(O[C@H](CO)[C@@H](O)c3ccc(O)c(OC)c3)c(OC)c2)ccc1O | 128 |

Test system: not listed separately
Experiment: Antiinflammatory activity in mouse RAW264.7 cells assessed as inhibition of LPS-induced TNFalpha production at 50 uM after 24 hrs by ELISA relative to control
Assay type: functional
Settings: RAW264.7, 24 h
Outline: as §3

| SMILES | inhibition at 50 µM [%] |
| --- | --- |
| COc1cc([C@@H](O)[C@@H](CO)Oc2ccc([C@@H](O)[C@H](O)CO)cc2OC)ccc1O | 30.8 |
| COc1cc(C2Oc3cc([C@H]4Oc5cc(O)cc(O)c5C(=O)[C@@H]4O)ccc3OC2CO)ccc1O (stereo not given in full) [SILIBININ] | 47 |
| COc1cc([C@@H](CO)[C@H](OC)c2ccc(O[C@H](CO)[C@@H](O)c3ccc(O)c(OC)c3)c(OC)c2)ccc1O | 9.3 |

Test system: not listed separately
Experiment: Antiinflammatory activity in mouse RAW264.7 cells assessed as inhibition of LPS-induced TNFalpha production after 24 hrs by ELISA
Assay type: functional, cell-based
Settings: RAW264.7, 24 h
Outline: as §3

| SMILES | IC50 [µM] |
| --- | --- |
| COc1cc([C@@H](O)[C@@H](CO)Oc2ccc([C@@H](O)[C@H](O)CO)cc2OC)ccc1O | 94.2 |
| COc1cc(C2Oc3cc([C@H]4Oc5cc(O)cc(O)c5C(=O)[C@@H]4O)ccc3OC2CO)ccc1O (stereo not given in full) [SILIBININ] | 69.2 |
| COc1cc([C@@H](CO)[C@H](OC)c2ccc(O[C@H](CO)[C@@H](O)c3ccc(O)c(OC)c3)c(OC)c2)ccc1O | > 100 |

Test system: not listed separately
Experiment: Antiinflammatory activity in mouse RAW264.7 cells assessed as inhibition of LPS-induced nitric oxide production at 10 uM after 24 hrs by Griess assay relative to control
Assay type: functional
Settings: RAW264.7, 24 h
Outline: as §1

| SMILES | inhibition at 10 µM [%] |
| --- | --- |
| COc1cc([C@@H](O)[C@@H](CO)Oc2ccc([C@@H](O)[C@H](O)CO)cc2OC)ccc1O | -2.9 |
| COc1cc([C@@H](CO)[C@H](OC)c2ccc(O[C@H](CO)[C@@H](O)c3ccc(O)c(OC)c3)c(OC)c2)ccc1O | 22.1 |

Test system: not listed separately
Experiment: Antioxidant activity assessed as ABTS radical scavenging activity after 30 mins
Assay type: functional
Settings: not given
Outline: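 ABTS radical generated by 7 mM ABTS plus 2.4 mM potassium persulfate, 12 h dark at room temperature, diluted in ethanol to OD 0.700 at 734 nm. Samples at several concentrations mixed with ABTS+ solution, 30 min at 37 °C, read at 734 nm; ethanol blank; percent scavenging calculated relative to blank.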

| SMILES | IC50 [µM] |
| --- | --- |
| COc1cc([C@@H](O)[C@@H](CO)Oc2ccc([C@@H](O)[C@H](O)CO)cc2OC)ccc1O | 10.7 |
| Cc1c(C)c2c(c(C)c1O)CCC(C)(C(=O)O)O2 (stereo not given) [TROLOX] | 18.2 |
| COc1cc([C@@H](CO)[C@H](OC)c2ccc(O[C@H](CO)[C@@H](O)c3ccc(O)c(OC)c3)c(OC)c2)ccc1O | 7.8 |

Test system: not listed separately
Experiment: Antiinflammatory activity in mouse RAW264.7 cells assessed as inhibition of LPS-induced TNFalpha production at 1 uM after 24 hrs by ELISA relative to control
Assay type: functional
Settings: RAW264.7, 24 h
Outline: as §3

| SMILES | inhibition at 1 µM [%] |
| --- | --- |
| COc1cc([C@@H](O)[C@@H](CO)Oc2ccc([C@@H](O)[C@H](O)CO)cc2OC)ccc1O | 2.4 |
| COc1cc(C2Oc3cc([C@H]4Oc5cc(O)cc(O)c5C(=O)[C@@H]4O)ccc3OC2CO)ccc1O (stereo not given in full) [SILIBININ] | 10.3 |
| COc1cc([C@@H](CO)[C@H](OC)c2ccc(O[C@H](CO)[C@@H](O)c3ccc(O)c(OC)c3)c(OC)c2)ccc1O | -1.2 |

Test system: not listed separately
Experiment: Antioxidant activity assessed as ferric ion reducing activity by measuring Fe2+ levels using fe3+-TPTZ at 1500 ug/ml after 30 mins by FRAP assay
Assay type: functional
Settings: not given
Outline: as §2

| SMILES | Activity [µmol/L] |
| --- | --- |
| COc1cc([C@@H](O)[C@@H](CO)Oc2ccc([C@@H](O)[C@H](O)CO)cc2OC)ccc1O | 26 |
| Cc1c(C)c2c(c(C)c1O)CCC(C)(C(=O)O)O2 (stereo not given) [TROLOX] | 185 |
| COc1cc([C@@H](CO)[C@H](OC)c2ccc(O[C@H](CO)[C@@H](O)c3ccc(O)c(OC)c3)c(OC)c2)ccc1O | 106 |

Test system: not listed separately
Experiment: Antiinflammatory activity in mouse RAW264.7 cells assessed as inhibition of LPS-induced nitric oxide production at 1 uM after 24 hrs by Griess assay relative to control
Assay type: functional
Settings: RAW264.7, 24 h
Outline: as §1

| SMILES | inhibition at 1 µM [%] |
| --- | --- |
| COc1cc([C@@H](O)[C@@H](CO)Oc2ccc([C@@H](O)[C@H](O)CO)cc2OC)ccc1O | -1.2 |
| COc1cc([C@@H](CO)[C@H](OC)c2ccc(O[C@H](CO)[C@@H](O)c3ccc(O)c(OC)c3)c(OC)c2)ccc1O | 5.7 |

From ChEMBL document CHEMBL3864147, “Antioxidant and anti-inflammatory neolignans from the seeds of hawthorn” (Bioorg Med Chem Lett, 2016)
